Results as given in publication PMC7004521 (Cancer Science, 2019).

Assay: Adverse events suspected to be study drug related, phase 1 study
Assay type: in vivo, human
Method in brief: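 Adult patients with advanced solid tumours and confirmed MET dysregulation took oral capsules twice daily from 100 up to 600 mg in escalation, or 400 mg bid tablets, in 28-day cycles. Expansion was 600 mg bid capsules, with a switch to 400 mg bid tablets allowed. Patients were included if they had ≥1 dose and ≥1 valid post-baseline safety assessment. Events were graded by CTCAE v4.0.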

[1] = drug-related, escalation 600 mg bid n=8
[2] = drug-related, escalation 100-350 mg bid n=16
[3] = drug-related, expansion RP2D HCC n=11
[4] = drug-related, expansion RP2D gastric cancer n=9
[5] = drug-related, expansion RP2D other n=18

SMILES: CNC(=O)c1ccc(-c2cnc3ncc(Cc4ccc5ncccc5c4)n3n2)cc1F [capmatinib]
- Hypoalbuminemia, grade 3/4 [1]: 0 n (%)
- Hypophagia, all grades [1]: 0 n (%)
- Hypophagia, grade 3/4 [1]: 0 n (%)
- Lipase increased, all grades [1]: 0 n (%)
- Lipase increased, grade 3/4 [1]: 0 n (%)
- Maculo‐papular rash, all grades [1]: 0 n (%)
- Maculo‐papular rash, grade 3/4 [1]: 0 n (%)
- Myalgia, all grades [1]: 0 n (%)
- Myalgia, grade 3/4 [1]: 0 n (%)
- Nausea, all grades [1]: 3 (38) n (%)
- Nausea, grade 3/4 [1]: 0 n (%)
- Odynophagia, all grades [1]: 0 n (%)
- Odynophagia, grade 3/4 [1]: 0 n (%)
- Peripheral edema, all grades [1]: 1 (13) n (%)
- Peripheral edema, grade 3/4 [1]: 0 n (%)
- Pyrexia, all grades [1]: 0 n (%)
- Pyrexia, grade 3/4 [1]: 0 n (%)
- Stomatitis, all grades [1]: 1 (13) n (%)
- Stomatitis, grade 3/4 [1]: 0 n (%)
- Thrombocytopenia, all grades [1]: 0 n (%)
- Thrombocytopenia, grade 3/4 [1]: 0 n (%)
- Total protein decreased, all grades [1]: 1 (13) n (%)
- Total protein decreased, grade 3/4 [1]: 0 n (%)
- Upper abdominal pain, all grades [1]: 0 n (%)
- Upper abdominal pain, grade 3/4 [1]: 0 n (%)
- Vomiting, all grades [1]: 3 (38) n (%)
- Vomiting, grade 3/4 [1]: 0 n (%)
- ALT increased, all grades [2]: 0 n (%)
- ALT increased, grade 3/4 [2]: 0 n (%)
- AST increased, all grades [2]: 1 (6) n (%)
- Amylase increased, all grades [2]: 2 (13) n (%)
- Amylase increased, grade 3/4 [2]: 1 (6) n (%)
- Asthenia, all grades [2]: 4 (25) n (%)
- Asthenia, grade 3/4 [2]: 0 n (%)
- Blood bilirubin increased, all grades [2]: 3 (19) n (%)
- Blood bilirubin increased, grade 3/4 [2]: 1 (6) n (%)
- Blood creatinine increased, all grades [2]: 2 (13) n (%)
- Blood creatinine increased, grade 3/4 [2]: 0 n (%)
- Constipation, all grades [2]: 2 (13) n (%)
- Constipation, grade 3/4 [2]: 0 n (%)
- Decreased appetite, all grades [2]: 5 (31) n (%)
- Decreased appetite, grade 3/4 [2]: 1 (6) n (%)
- Diarrhea, all grades [2]: 2 (13) n (%)
- Diarrhea, grade 3/4 [2]: 0 n (%)
- Dizziness, all grades [2]: 0 n (%)
- Dizziness, grade 3/4 [2]: 0 n (%)
- Dyspepsia, all grades [2]: 0 n (%)
- Dyspepsia, grade 3/4 [2]: 0 n (%)
- Fatigue, all grades [2]: 3 (19) n (%)
- Fatigue, grade 3/4 [2]: 2 (13) n (%)
- Headache, all grades [2]: 1 (6) n (%)
- Headache, grade 3/4 [2]: 0 n (%)
- Hypoalbuminemia, all grades [2]: 3 (19) n (%)
- Hypoalbuminemia, grade 3/4 [2]: 1 (6) n (%)
- Hypophagia, all grades [2]: 2 (13) n (%)
- Hypophagia, grade 3/4 [2]: 2 (13) n (%)
- Lipase increased, all grades [2]: 1 (6) n (%)
- Lipase increased, grade 3/4 [2]: 1 (6) n (%)
- Maculo‐papular rash, all grades [2]: 0 n (%)
- Maculo‐papular rash, grade 3/4 [2]: 0 n (%)
- Myalgia, all grades [2]: 2 (13) n (%)
- Myalgia, grade 3/4 [2]: 0 n (%)
- Nausea, all grades [2]: 3 (19) n (%)
- Nausea, grade 3/4 [2]: 0 n (%)
- Odynophagia, all grades [2]: 1 (6) n (%)
- Odynophagia, grade 3/4 [2]: 0 n (%)
- Peripheral edema, all grades [2]: 3 (19) n (%)
- Peripheral edema, grade 3/4 [2]: 1 (6) n (%)
- Pyrexia, all grades [2]: 1 (6) n (%)
- Pyrexia, grade 3/4 [2]: 0 n (%)
- Stomatitis, all grades [2]: 0 n (%)
- Stomatitis, grade 3/4 [2]: 0 n (%)
- Thrombocytopenia, all grades [2]: 1 (6) n (%)
- Thrombocytopenia, grade 3/4 [2]: 0 n (%)
- Total protein decreased, all grades [2]: 1 (6) n (%)
- Total protein decreased, grade 3/4 [2]: 0 n (%)
- Upper abdominal pain, all grades [2]: 1 (6) n (%)
- Upper abdominal pain, grade 3/4 [2]: 0 n (%)
- Vomiting, all grades [2]: 4 (25) n (%)
- Vomiting, grade 3/4 [2]: 0 n (%)
- ALT increased, all grades [3]: 0 n (%)
- ALT increased, grade 3/4 [3]: 0 n (%)
- AST increased, all grades [3]: 1 (9) n (%)
- AST increased, grade 3/4 [3]: 1 (9) n (%)
- Amylase increased, all grades [3]: 0 n (%)
- Amylase increased, grade 3/4 [3]: 0 n (%)
- Asthenia, all grades [3]: 1 (9) n (%)
- Asthenia, grade 3/4 [3]: 0 n (%)
- Blood bilirubin increased, all grades [3]: 0 n (%)
- Blood bilirubin increased, grade 3/4 [3]: 0 n (%)
- Blood creatinine increased, all grades [3]: 1 (9) n (%)
- Blood creatinine increased, grade 3/4 [3]: 1 (9) n (%)
- Constipation, all grades [3]: 0 n (%)
- Constipation, grade 3/4 [3]: 0 n (%)
- Decreased appetite, all grades [3]: 2 (18) n (%)
- Decreased appetite, grade 3/4 [3]: 0 n (%)
- Diarrhea, all grades [3]: 4 (36) n (%)
- Diarrhea, grade 3/4 [3]: 0 n (%)
- Dizziness, all grades [3]: 1 (9) n (%)
- Dizziness, grade 3/4 [3]: 0 n (%)
- Dyspepsia, all grades [3]: 0 n (%)
- Dyspepsia, grade 3/4 [3]: 0 n (%)
- Fatigue, all grades [3]: 3 (27) n (%)
- Fatigue, grade 3/4 [3]: 0 n (%)
- Headache, all grades [3]: 0 n (%)
- Headache, grade 3/4 [3]: 0 n (%)
- Hypoalbuminemia, all grades [3]: 0 n (%)
- Hypoalbuminemia, grade 3/4 [3]: 0 n (%)
- Lipase increased, all grades [3]: 2 (18) n (%)
- Lipase increased, grade 3/4 [3]: 2 (18) n (%)
- Localized edema, all grades [3]: 0 n (%)
- Localized edema, grade 3/4 [3]: 0 n (%)
- Maculo‐papular rash, all grades [3]: 0 n (%)
- Maculo‐papular rash, grade 3/4 [3]: 0 n (%)
- Myalgia, all grades [3]: 0 n (%)
- Myalgia, grade 3/4 [3]: 0 n (%)
- Nausea, all grades [3]: 5 (46) n (%)
- Nausea, grade 3/4 [3]: 1 (9) n (%)
- Odynophagia, all grades [3]: 0 n (%)
- Odynophagia, grade 3/4 [3]: 0 n (%)
- Peripheral edema, all grades [3]: 3 (27) n (%)
- Peripheral edema, grade 3/4 [3]: 0 n (%)
- Pyrexia, all grades [3]: 0 n (%)
- Pyrexia, grade 3/4 [3]: 0 n (%)
- Stomatitis, all grades [3]: 0 n (%)
- Stomatitis, grade 3/4 [3]: 0 n (%)
- Thrombocytopenia, all grades [3]: 1 (9) n (%)
- Thrombocytopenia, grade 3/4 [3]: 0 n (%)
- Total protein decreased, all grades [3]: 0 n (%)
- Total protein decreased, grade 3/4 [3]: 0 n (%)
- Upper abdominal pain, all grades [3]: 0 n (%)
- Upper abdominal pain, grade 3/4 [3]: 0 n (%)
- Vomiting, all grades [3]: 3 (27) n (%)
- Vomiting, grade 3/4 [3]: 1 (9) n (%)
- ALT increased, all grades [4]: 1 (11) n (%)
- ALT increased, grade 3/4 [4]: 1 (11) n (%)
- AST increased, all grades [4]: 1 (11) n (%)
- Amylase increased, all grades [4]: 0 n (%)
- Amylase increased, grade 3/4 [4]: 0 n (%)
- Asthenia, all grades [4]: 0 n (%)
- Asthenia, grade 3/4 [4]: 0 n (%)
- Blood bilirubin increased, all grades [4]: 0 n (%)
- Blood bilirubin increased, grade 3/4 [4]: 0 n (%)
- Blood creatinine increased, all grades [4]: 0 n (%)
- Blood creatinine increased, grade 3/4 [4]: 0 n (%)
- Constipation, all grades [4]: 0 n (%)
- Constipation, grade 3/4 [4]: 0 n (%)
- Decreased appetite, all grades [4]: 0 n (%)
- Decreased appetite, grade 3/4 [4]: 0 n (%)
- Diarrhea, all grades [4]: 0 n (%)
- Diarrhea, grade 3/4 [4]: 0 n (%)
- Dizziness, all grades [4]: 0 n (%)
- Dizziness, grade 3/4 [4]: 0 n (%)
- Dyspepsia, all grades [4]: 0 n (%)
- Dyspepsia, grade 3/4 [4]: 0 n (%)
- Fatigue, all grades [4]: 3 (33) n (%)
- Fatigue, grade 3/4 [4]: 1 (11) n (%)
- Headache, all grades [4]: 1 (11) n (%)
- Headache, grade 3/4 [4]: 0 n (%)
- Hypoalbuminemia, all grades [4]: 0 n (%)
- Hypoalbuminemia, grade 3/4 [4]: 0 n (%)
- Lipase increased, all grades [4]: 0 n (%)
- Lipase increased, grade 3/4 [4]: 0 n (%)
- Localized edema, all grades [4]: 0 n (%)
- Localized edema, grade 3/4 [4]: 0 n (%)
- Maculo‐papular rash, all grades [4]: 0 n (%)
- Maculo‐papular rash, grade 3/4 [4]: 0 n (%)
- Myalgia, all grades [4]: 0 n (%)
- Myalgia, grade 3/4 [4]: 0 n (%)
- Nausea, all grades [4]: 0 n (%)
- Nausea, grade 3/4 [4]: 0 n (%)
- Odynophagia, all grades [4]: 0 n (%)
- Odynophagia, grade 3/4 [4]: 0 n (%)
- Peripheral edema, all grades [4]: 3 (33) n (%)
- Peripheral edema, grade 3/4 [4]: 0 n (%)
- Pyrexia, all grades [4]: 0 n (%)
- Pyrexia, grade 3/4 [4]: 0 n (%)
- Stomatitis, all grades [4]: 0 n (%)
- Stomatitis, grade 3/4 [4]: 0 n (%)
- Thrombocytopenia, all grades [4]: 1 (11) n (%)
- Thrombocytopenia, grade 3/4 [4]: 1 (11) n (%)
- Total protein decreased, all grades [4]: 0 n (%)
- Total protein decreased, grade 3/4 [4]: 0 n (%)
- Upper abdominal pain, all grades [4]: 0 n (%)
- Upper abdominal pain, grade 3/4 [4]: 0 n (%)
- Vomiting, all grades [4]: 0 n (%)
- Vomiting, grade 3/4 [4]: 0 n (%)
- ALT increased, all grades [5]: 1 (6) n (%)
- ALT increased, grade 3/4 [5]: 1 (6) n (%)
- AST increased, all grades [5]: 2 (11) n (%)
- Amylase increased, all grades [5]: 0 n (%)
- Amylase increased, grade 3/4 [5]: 0 n (%)
- Asthenia, all grades [5]: 1 (6) n (%)
- Asthenia, grade 3/4 [5]: 0 n (%)
- Blood bilirubin increased, all grades [5]: 0 n (%)
- Blood bilirubin increased, grade 3/4 [5]: 0 n (%)
- Blood creatinine increased, all grades [5]: 1 (6) n (%)
- Blood creatinine increased, grade 3/4 [5]: 0 n (%)
- Constipation, all grades [5]: 1 (6) n (%)
- Constipation, grade 3/4 [5]: 0 n (%)
- Decreased appetite, all grades [5]: 2 (11) n (%)
- Decreased appetite, grade 3/4 [5]: 0 n (%)
- Diarrhea, all grades [5]: 3 (17) n (%)
- Diarrhea, grade 3/4 [5]: 0 n (%)
- Dizziness, all grades [5]: 1 (6) n (%)
- Dizziness, grade 3/4 [5]: 0 n (%)
- Dyspepsia, all grades [5]: 2 (11) n (%)
- Dyspepsia, grade 3/4 [5]: 0 n (%)
- Fatigue, all grades [5]: 3 (17) n (%)
- Fatigue, grade 3/4 [5]: 0 n (%)
- Headache, all grades [5]: 0 n (%)
- Headache, grade 3/4 [5]: 0 n (%)
- Hypoalbuminemia, all grades [5]: 1 (6) n (%)
- Hypoalbuminemia, grade 3/4 [5]: 0 n (%)
- Lipase increased, all grades [5]: 1 (6) n (%)
- Lipase increased, grade 3/4 [5]: 0 n (%)
- Localized edema, all grades [5]: 2 (11) n (%)
- Localized edema, grade 3/4 [5]: 0 n (%)
- Maculo‐papular rash, all grades [5]: 2 (11) n (%)
- Maculo‐papular rash, grade 3/4 [5]: 0 n (%)
- Myalgia, all grades [5]: 2 (11) n (%)
- Myalgia, grade 3/4 [5]: 0 n (%)
- Nausea, all grades [5]: 6 (33) n (%)
- Nausea, grade 3/4 [5]: 0 n (%)
- Odynophagia, all grades [5]: 0 n (%)
- Odynophagia, grade 3/4 [5]: 0 n (%)
- Peripheral edema, all grades [5]: 4 (22) n (%)
- Peripheral edema, grade 3/4 [5]: 0 n (%)
- Pyrexia, all grades [5]: 0 n (%)
- Pyrexia, grade 3/4 [5]: 0 n (%)
- Stomatitis, all grades [5]: 1 (6) n (%)
- Stomatitis, grade 3/4 [5]: 0 n (%)
- Thrombocytopenia, all grades [5]: 0 n (%)
- Thrombocytopenia, grade 3/4 [5]: 0 n (%)
- Total protein decreased, all grades [5]: 0 n (%)
- Total protein decreased, grade 3/4 [5]: 0 n (%)
- Upper abdominal pain, all grades [5]: 0 n (%)
- Upper abdominal pain, grade 3/4 [5]: 0 n (%)
- Vomiting, all grades [5]: 4 (22) n (%)
- Vomiting, grade 3/4 [5]: 0 n (%)
- lipase increase, grade 3 or 4 (suspected study drug‐related, dose‐expansion cohorts): 5%
